Activity calls are given as the source filed them. The calls are words filed in the database; no cut-off is given here.
What was measured:
[1] = tested on: A-431; experiment: Cytotoxicity against human A431 cells assessed as reduction in cell viability at 2 uM preincubated for 4 hrs followed by 5 J/cm'-2 red light irradiation measured after 24 hrs by MTT assay relative to control; type: functional; conditions: A-431, light or radiation study
Summary of the method: (§1)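 A431 squamous carcinoma cells were seeded and incubated with ALA (1 or 2 μM) for 4 h. They were then exposed to either red light (630 nm ± 15 nm) or ultrasound. Viability was read by MTT assay 24 h after treatment.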

[2] = tested on: A-431; experiment: Cytotoxicity against human A431 cells assessed as reduction in cell viability at 1 uM preincubated for 4 hrs followed by 90 J/cm'-2 ultrasound irradiation measured after 24 hrs by MTT assay; type: functional, cell-based; summary of the method: as §1
[3] = tested on: A-431; experiment: Cytotoxicity against human A431 cells assessed as reduction in cell viability at 2 uM preincubated for 4 hrs followed by 90 J/cm'-2 ultrasound irradiation measured after 24 hrs by MTT assay relative to control; type: functional; conditions: A-431, light or radiation study; summary of the method: as §1
[4] = tested on: A-431; experiment: Cytotoxicity against human A431 cells assessed as reduction in cell viability at 1 uM preincubated for 4 hrs followed by 5 J/cm'-2 red light irradiation measured after 24 hrs by MTT assay; type: functional, cell-based; summary of the method: as §1
[5] = tested on: Mus musculus; experiment: Toxicity in topically dosed SCID mouse xenografted ectopically with human A431 cells assessed as reduction in body weight pretreated for 4 hrs via Metvix cream followed by 220 J/cm'-2 ultrasound irradiation measured on day 7 post dosing; type: organism-based, A-431; conditions: in vivo, topical_or_ocular
[6] = tested on: A-431; experiment: Antitumor activity against human A431 cells ectopically xenografted in topically dosed SCID mouse assessed as tumor growth pretreated for 4 hrs via Metvix cream followed by 40 J/cm'-2 red light irradiation measured on day 7 post dosing relative to control; type: functional
[7] = tested on: Mus musculus; experiment: Toxicity in topically dosed SCID mouse xenografted ectopically with human A431 cells assessed as reduction in body weight pretreated for 4 hrs via Metvix cream followed by 40 J/cm'-2 red light irradiation measured on day 7 post dosing; type: organism-based, A-431; conditions: in vivo, topical_or_ocular
[8] = tested on: A-431; experiment: Antitumor activity against human A431 cells ectopically xenografted in topically dosed SCID mouse assessed as tumor growth treated for 4 hrs via Metvix cream measured on day 7 post dosing relative to control; type: functional
[9] = tested on: A-431; experiment: Antitumor activity against human A431 cells ectopically xenografted in topically dosed SCID mouse assessed as tumor growth pretreated for 4 hrs via Metvix cream followed by 220 J/cm'-2 ultrasound irradiation measured on day 7 post dosing relative to control; type: functional
[10] = Induction of ROS generation in EtOH/H2O solution assessed as reduction in DPBF absorbance at 0.5 uM preincubated with compound followed by white light irradiation for 30 mins by UV-visible spectrometric analysis relative to control; type: physicochemical; set-up: scale not given: the % may be the effect or the level left; conditions: 0.5 h
[11] = Induction of ROS generation in EtOH/H2O solution assessed as reduction in DPBF absorbance at 0.5 uM preincubated with compound followed by ultrasound irradiation for 30 mins by UV-visible spectrometric analysis relative to control; type: physicochemical; set-up: scale not given: the % may be the effect or the level left; conditions: 0.5 h
[12] = Antitumor activity against mouse B16-F10-luc2 cells ectopically xenografted in nude mouse assessed as tumor growth at 100 uM pretreated with compound followed by ultrasound irradiation measured up to 6 days post dosing relative to control; type: functional
[13] = Cytotoxicity against mouse RIF1 cells assessed as reduction in cell viability at 0.5 uM preincubated for 3 hrs followed by 11.4 J/cm'-2 white light irradiation for 30 sec measured after 24 hrs by MTT assay relative to control; type: functional; conditions: RIF-1, light or radiation study
[14] = Cytotoxicity against mouse B16-F10-luc2 cells assessed as reduction in cell viability at 0.5 uM preincubated for 3 hrs followed by 90 J/cm'-2 ultrasound irradiation for 60 sec measured after 24 hrs by MTT assay relative to control; type: functional; conditions: B16-F10-luc2, light or radiation study
[15] = Antitumor activity against mouse B16-F10-luc2 cells ectopically xenografted in nude mouse assessed as tumor growth at 100 uM pretreated with compound followed by white light irradiation measured on day 4 post dosing relative to control; type: functional
[16] = tested on: HeLa; experiment: Cytotoxicity against human HeLa cells assessed as reduction in cell viability at 0.5 uM preincubated for 3 hrs followed by 11.4 J/cm'-2 white light irradiation for 30 sec measured after 24 hrs by MTT assay relative to control; type: functional; conditions: light or radiation study
[17] = Cytotoxicity against mouse B16-F10-luc2 cells assessed as reduction in cell viability at 0.5 uM preincubated for 3 hrs followed by 45 J/cm'-2 ultrasound irradiation for 30 sec measured after 24 hrs by MTT assay relative to control; type: functional; conditions: B16-F10-luc2, light or radiation study
[18] = tested on: HeLa; experiment: Cytotoxicity against human HeLa cells assessed as reduction in cell viability at 0.5 uM preincubated for 3 hrs followed by 22.8 J/cm'-2 white light irradiation for 60 sec measured after 24 hrs by MTT assay relative to control; type: functional; conditions: light or radiation study
[19] = Antitumor activity against mouse B16-F10-luc2 cells ectopically xenografted in nude mouse assessed as tumor growth at 100 uM pretreated with compound followed by ultrasound irradiation measured on day 4 post dosing relative to control; type: functional
[20] = Cytotoxicity against mouse B16-F10-luc2 cells assessed as reduction in cell viability at 0.5 uM preincubated for 3 hrs followed by 22.8 J/cm'-2 white light irradiation for 60 sec measured after 24 hrs by MTT assay relative to control; type: functional; conditions: B16-F10-luc2, light or radiation study
[21] = Cytotoxicity against mouse B16-F10-luc2 cells assessed as reduction in cell viability at 0.5 uM preincubated for 3 hrs followed by 11.4 J/cm'-2 white light irradiation for 30 sec measured after 24 hrs by MTT assay relative to control; type: functional; conditions: B16-F10-luc2, light or radiation study
[22] = tested on: RIF-1; experiment: Cytotoxicity against mouse RIF1 cells assessed as reduction in cell viability at 0.5 uM preincubated for 3 hrs followed by white light irradiation through 3.4 to 6.8 mm guinea pig skin barrier by MTT assay; type: functional, cell-based
[23] = tested on: Mus musculus; experiment: Toxicity in nude mouse xenografted ectopically with mouse B16-F10-Luc2 cells assessed as reduction in body weight at 100 uM pretreated with compound followed by ultrasound irradiation measured up to 6 days post dosing relative to control; type: organism-based; conditions: in vivo
[24] = Cytotoxicity against mouse RIF1 cells assessed as reduction in cell viability at 0.5 uM preincubated for 3 hrs followed by 45 J/cm'-2 ultrasound irradiation for 30 sec measured after 24 hrs by MTT assay relative to control; type: functional; conditions: RIF-1, light or radiation study
[25] = tested on: HeLa; experiment: Cytotoxicity against human HeLa cells assessed as reduction in cell viability at 0.5 uM preincubated for 3 hrs followed by 45 J/cm'-2 ultrasound irradiation for 30 sec measured after 24 hrs by MTT assay relative to control; type: functional; conditions: light or radiation study
[26] = Cytotoxicity against mouse RIF1 cells assessed as reduction in cell viability at 0.5 uM preincubated for 3 hrs followed by 90 J/cm'-2 ultrasound irradiation for 60 sec measured after 24 hrs by MTT assay relative to control; type: functional; conditions: RIF-1, light or radiation study
[27] = tested on: RIF-1; experiment: Cytotoxicity against mouse RIF1 cells assessed as reduction in cell viability at 0.5 uM preincubated for 3 hrs followed by ultrsound irradiation through 3.4 to 6.8 mm guinea pig skin barrier by MTT assay; type: functional, cell-based
[28] = Cytotoxicity against mouse RIF1 cells assessed as reduction in cell viability at 0.5 uM preincubated for 3 hrs followed by 22.8 J/cm'-2 white light irradiation for 60 sec measured after 24 hrs by MTT assay relative to control; type: functional; conditions: RIF-1, light or radiation study
[29] = tested on: Mus musculus; experiment: Toxicity in nude mouse xenografted ectopically with mouse B16-F10-Luc2 cells assessed as reduction in body weight at 100 uM pretreated with compound followed by white light irradiation measured up to 6 days post dosing relative to control; type: organism-based; conditions: in vivo
[30] = tested on: HeLa; experiment: Cytotoxicity against human HeLa cells assessed as reduction in cell viability at 0.5 uM preincubated for 3 hrs followed by 90 J/cm'-2 ultrasound irradiation for 60 sec measured after 24 hrs by MTT assay relative to control; type: functional; conditions: light or radiation study

NCC(=O)CCC(=O)O [AMINOLEVULINIC ACID]
inhibition at 2 µM [1]: 43%
inhibition [2]: Active
inhibition at 2 µM [3]: 31%
inhibition [4]: Active

COC(=O)CCC(=O)CN [METHYL AMINOLEVULINATE]
Activity [5]: Non-toxic
Activity [6]: 22%
Activity [7]: Non-toxic
Activity [8]: 90%
Activity [9]: 11%

C=CC1=C(C)c2cc3[nH]c(cc4nc(cc5[nH]c(cc1n2)c(C)c5CCC(=O)O)C(CCC(=O)O)=C4C)c(C)c3C=C [PROTOPORPHYRIN]
Activity [10]: 60%
Activity [11]: 17%

O=C([O-])c1c(Cl)c(Cl)c(Cl)c(Cl)c1-c1c2cc(I)c(=O)c(I)c-2oc2c(I)c([O-])c(I)cc12.[Na+].[Na+] [ROSE BENGAL SODIUM]
Activity [12]: 400%
inhibition at 0.5 µM [13]: 50%
inhibition at 0.5 µM [14]: 40%
Activity [15]: 400%
inhibition at 0.5 µM [16]: 50%
inhibition at 0.5 µM [17]: 25%
inhibition at 0.5 µM [18]: 50%
Activity [19]: 120%
inhibition at 0.5 µM [20]: 18%
inhibition at 0.5 µM [21]: 7%
inhibition [22]: inactive
Activity [23]: Non-toxic
inhibition at 0.5 µM [24]: 50%
inhibition at 0.5 µM [25]: 50%
Activity [10]: Active
inhibition at 0.5 µM [26]: 50%
inhibition [27]: Active
inhibition at 0.5 µM [28]: 50%
Activity [29]: Non-toxic
Activity [11]: Active
inhibition at 0.5 µM [30]: 50%

— ChEMBL document CHEMBL3808313, “Comparing the efficacy of photodynamic and sonodynamic therapy in non-melanoma and melanoma skin cancer” (Bioorg Med Chem, 2016)
